Reference: ChEMBL document CHEMBL4715836, “Synthesis and characterization of quinoline-carbaldehyde derivatives as novel inhibitors for leishmanial methionine aminopeptidase 1” (Eur J Med Chem, 2020)
Active and inactive are the calls of the source. The calls are words filed in the database; no cut-off is given here.

What was measured:
[1] = Inhibition of Leishmania donovani MetAP1 expressed in Escherichia coli BL21 (DE3) using L-methionine-4-methyl-coumary1-7-amide as substrate preincubated for 30 mins followed by substrate addition and measured at 1 min interval for 30 mins by spectrofluorometric method
Method in brief: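 His-tagged LdMetAP1 from pET28a, purified by Ni-NTA and gel filtration. Enzyme preincubated 30 min in metal-supplemented assay buffer with compound. L-Met-AMC added at 125 µM and fluorescence recorded. Percent inhibition taken as the net fluorescence decrease against control reactions; IC50 from a range of compound concentrations.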

Leishmania donovani [2] = assay: Uncompetitive inhibition of Leishmania donovani MetAP1 expressed in Escherichia coli BL21 (DE3) at 1 to 10 uM using varying levels of L-methionine-4-methyl-coumary1-7-amide as substrate preincubated for 30 mins followed by substrate addition and measured for 30 mins by Lineweaver-burk plot analysis; conditions: dose 1-10 µM, time 60.0 min
[3] = Cytotoxicity against mouse embryonic fibroblasts measured after 48 hrs by MTT assay; conditions: Fibroblast
Method in brief: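 Mouse embryonic fibroblasts exposed to compounds at 0, 50, 100 and 200 µM for 48 h. MTT solution (5 mg/ml) then added for 4 h at 37°C. Formazan dissolved in DMSO and absorbance read at 570 nm.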

[4] = Binding affinity to Leishmania donovani MetAP1 expressed in Escherichia coli BL21 (DE3) by surface plasmon resonance analysis
Method in brief: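 Recombinant LdMetAP1 amine-coupled to a CM-5 dextran chip. Running and injection buffer was 1X PBS pH 7.4 with 0.05% P-20. Compounds in 2% DMSO injected over the chip at a range of concentrations to record response units. After solvent correction, kinetics fitted to a 1:1 Langmuir binding model.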

Leishmania donovani [5] = assay: Binding affinity to Leishmania donovani MetAP1 expressed in Escherichia coli BL21 (DE3) assessed as intrinsic fluorescence quenching of tryptophan residues measured after 30 mins by fluorescence spectroscopic method
Method in brief: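 LdMetAP1 at 1 µM final in 20 mM Tris-HCl pH 7.5, 50 mM NaCl, incubated with compounds for 30 min at 25°C. Tryptophan fluorescence read at excitation ~295 nm, emission ~300-400 nm. F0/F1 plotted against compound concentration. KSV from linear regression; binding parameters from modified Stern-Volmer plots.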

Leishmania donovani [6] = assay: Competitive inhibition of Leishmania donovani MetAP1 expressed in Escherichia coli BL21 (DE3) at 1 to 10 uM using varying levels of L-methionine-4-methyl-coumary1-7-amide as substrate preincubated for 30 mins followed by substrate addition and measured for 30 mins by Lineweaver-burk plot analysis; conditions: dose 1-10 µM, time 60.0 min

| SMILES | IC50 [1] | other results |
| --- | --- | --- |
| O=C1CSC(c2ccc3cccc(O)c3n2)N1c1ccc(I)cc1 (stereo unspecified) | 252 µM | – |
| COc1ccc(N2C(=O)CSC2c2ccc3cccc(O)c3n2)cc1OC (stereo unspecified) | 26.4 µM | – |
| O=C1CSC(c2ccc3cccc(O)c3n2)N1c1cccc(F)c1 (stereo unspecified) | 8.8 µM | inhibition (Leishmania donovani [2]): Active; IC50 [3]: 120 µM; Kd [4]: 0.000161 µM; Activity (Leishmania donovani [5]): Dose-dependent effect |
| O=C1CSC(c2ccc3cccc(O)c3n2)N1c1cccc(OC(F)(F)F)c1 (stereo unspecified) | 46.4 µM | – |
| O=C1CSC(c2ccc3cccc(O)c3n2)N1c1ccccc1 (stereo unspecified) | 79.9 µM | – |
| CC(C)c1ccc(N2C(=O)CSC2c2ccc3cccc(O)c3n2)cc1 (stereo unspecified) | 37.4 µM | – |
| O=C1CSC(c2ccc3cccc(O)c3n2)N1c1ccc(F)cc1 (stereo unspecified) | 45.5 µM | – |
| COc1cccc(N2C(=O)CSC2c2ccc3cccc(O)c3n2)c1 (stereo unspecified) | 39.7 µM | – |
| O=C1CSC(c2ccc3cccc(O)c3n2)N1c1ccc(Cl)cc1 (stereo unspecified) | 1.1 µM | inhibition (Leishmania donovani [6]): Active; IC50 [3]: > 200 µM; Kd [4]: 0.015 µM; Activity (Leishmania donovani [5]): Dose-dependent effect |
| COc1cc(N2C(=O)CSC2c2ccc3cccc(O)c3n2)cc(OC)c1OC (stereo unspecified) | 12.9 µM | – |
| O=C1CSC(c2ccc3cccc(O)c3n2)N1c1ccc(C(F)(F)F)cc1 (stereo unspecified) | 54.1 µM | – |
| O=C1CSC(c2ccc3cccc(O)c3n2)N1c1ccc(Br)cc1 (stereo unspecified) | 36.8 µM | – |
| Cc1ccc(N2C(=O)CSC2c2ccc3cccc(O)c3n2)cc1 (stereo unspecified) | 1.31 µM | inhibition (Leishmania donovani [6]): Active; IC50 [3]: > 200 µM; Kd [4]: 0.0215 µM; Activity (Leishmania donovani [5]): Dose-dependent effect |
| O=C1CSC(c2ccc3cccc(O)c3n2)N1c1ccc(Oc2ccccc2)cc1 (stereo unspecified) | 43.8 µM | – |
| COc1cc(OC)cc(N2C(=O)CSC2c2ccc3cccc(O)c3n2)c1 (stereo unspecified) | 18.4 µM | – |
| COc1ccc(N2C(=O)CSC2c2ccc3cccc(O)c3n2)cc1 (stereo unspecified) | 62.5 µM | – |
| COc1ccccc1N1C(=O)CSC1c1ccc2cccc(O)c2n1 (stereo unspecified) | 18.4 µM | – |
| Cc1cccc(N2C(=O)CSC2c2ccc3cccc(O)c3n2)c1 (stereo unspecified) | 27.9 µM | – |
| N#Cc1cccc(N2C(=O)CSC2c2ccc3cccc(O)c3n2)c1 (stereo unspecified) | 11.7 µM | inhibition (Leishmania donovani [6]): Active; IC50 [3]: > 250 µM; Kd [4]: 0.0154 µM; Activity (Leishmania donovani [5]): Dose-dependent effect |
| O=C1CSC(c2ccc3cccc(O)c3n2)N1c1cccc(Br)c1 (stereo unspecified) | 46.1 µM | – |
